Laboratory results reported in article PMC10918659 (ACS Omega, 2024).
Where two headings read alike, the source gives them in different places.

Assays:
[1] = Serum biochemical parameters during NNK lung cancer induction; format: in vivo, Sprague-Dawley rats
Procedure, shortened: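 NNK was given to Sprague-Dawley rats (200–250 g) as […]. Tail-vein blood was clotted 30 min at RT, spun 20 min at 1200 rpm, and serum stored at −80 °C. TBARS: TCA/TBA/HCl at 95 °C for 15 min, […]. SOD: epinephrine in carbonate buffer pH 9.2, A295, reported as units/mg protein.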

[2] = cited from earlier work
Toxicity experiment = format: in vivo, Sprague-Dawley rats; settings: daily for 2 weeks; SB 3.5 mg/kg, NPs 2.5 mg/kg
Procedure, shortened: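 Sprague-Dawley rats, n = 6 per group, were dosed daily for 2 weeks with free test compound (3.5 mg/kg), folate-conjugated nanoparticles (2.5 mg/kg), or saline via the caudal vein. Food and water were given freely. After 2 weeks, rats were sacrificed and lungs, liver, kidneys and spleen were weighed. Body-weight gain was recorded, and the organ index (mg/g) was calculated from organ weights.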

Pharmacokinetic study = format: in vivo, Sprague-Dawley rats; settings: for Cmax / MRT / Tmax / half-life: Sprague-Dawley, rat, inhaled or intranasal, 3.5 mg/kg; for Frel: relative to silibinin solution; for AUCtotal / CL: silibinin 3.5 mg/kg, NPs 2.5 mg/kg by microspray aerosolizer

CN(CCCC(=O)c1cccnc1)N=O [NNK, 4-(methylnitrosamino)-1-(3-pyridyl)-1-butanone]
increase of MDA content in sera vs control ([1]; 2 months): 4.21% | reduction of SOD activity vs control ([1]; 2 months): 10.437% | increase of MDA content in sera vs control ([1]; 3 months): 21.4% | reduction of SOD activity vs control ([1]; 3 months): 29.16% | increase of MDA content in sera vs control ([1]; 4 months): 35.16% | reduction of SOD activity vs control ([1]; 4 months): 45.21%

COc1cc(C2Oc3cc([C@H]4Oc5cc(O)cc(O)c5C(=O)[C@@H]4O)ccc3OC2CO)ccc1O (stereo partly drawn) [silibinin]
Tmax ([2]; after oral administration): 2 to 4 h | half-life ([2]; after oral administration): 6 h | oral rate of absorption ([2]; conventional silibinin): 23–47% | increment in weight (Toxicity experiment): 29.85 ± 3.21 g | kidney organ index (Toxicity experiment): 3.78 mg/g | liver organ index (Toxicity experiment): 39.52 mg/g | lung organ index (Toxicity experiment): 6.27 mg/g | spleen organ index (Toxicity experiment): 7.42 mg/g | Cmax (Pharmacokinetic study; lung): 32500 ± 25800 ng/mL | MRT (Pharmacokinetic study; lung): 3.88 ± 0.87 h | Tmax (Pharmacokinetic study; lung): 1 ± 2.21 h | half-life (Pharmacokinetic study; lung): 4.3 ± 0.58 h | Cmax (Pharmacokinetic study; plasma): 23600 ± 13200 ng/mL | MRT (Pharmacokinetic study; plasma): 4.25 ± 1.05 h | Tmax (Pharmacokinetic study; plasma): 1 ± 2.21 h | half-life (Pharmacokinetic study; plasma): 8.9 ± 1.25 h | Frel (Pharmacokinetic study; lung kinetics): 1 | AUCtotal (Pharmacokinetic study; lung kinetics): 745.2 ± 102.5 µg·h/mL | CL (Pharmacokinetic study; lung kinetics): 0.57 ± 1.02 h⁻¹ | time to reach peak (Pharmacokinetic study; lungs): 1 h | time to reach peak (Pharmacokinetic study; plasma): 1 h | Frel (Pharmacokinetic study; plasma kinetics): 1 | AUCtotal (Pharmacokinetic study; plasma kinetics): 978.5 ± 118.52 µg·h/mL | CL (Pharmacokinetic study; plasma kinetics): 0.87 ± 0.89 h⁻¹
